Screening results from PubChem BioAssay.
Rpn11 inh: Rpn11 (PSMD14) deubiquitinase inhibitors, primary screen, biochemical, fluorescence polarization, uHTS. 26S proteasome non-ATPase regulatory subunit 14 (Homo sapiens), O00487. human 26S proteasome, Ub4-pepOG fluorescence polarization; 20S core pre-blocked with epoxomicin. inhibition, % at 20 µM. 0.59% of 360,000 active. AID 588493, 2011;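 active means inhibition at 20 µM, scaled to each plate's controls, above about 33%, limit read from the data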
Target sequence (O00487 whole entry, looked up): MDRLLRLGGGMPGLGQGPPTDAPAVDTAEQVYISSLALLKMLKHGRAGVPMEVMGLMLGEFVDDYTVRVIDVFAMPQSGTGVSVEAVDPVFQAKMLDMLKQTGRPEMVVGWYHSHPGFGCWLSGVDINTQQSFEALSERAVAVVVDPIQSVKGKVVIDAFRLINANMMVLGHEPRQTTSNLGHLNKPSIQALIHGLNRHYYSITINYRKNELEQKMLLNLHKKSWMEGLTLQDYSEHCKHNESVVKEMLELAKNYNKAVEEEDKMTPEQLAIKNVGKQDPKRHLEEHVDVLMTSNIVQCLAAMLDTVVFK
CSN deneddyl inh: inhibitors of CSN-mediated cullin deneddylation, primary screen, biochemical, fluorescence polarization, uHTS; Purified CSN, SCF-Nedd8-OG deneddylation; inhibition, % at 12.5 µM; 0.38% of 360,000 active;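 active means pattern-corrected inhibition above about 35%, with an unprinted fluorescence ratio check between 0.5 and 1.5, limit read from the data, passing the limit was not always enough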;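 further: 0% = enzyme with substrate and 100% = substrate without enzyme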
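Schedule: reaction 90 min, room temperature / Assay system: HEK293T-derived human Csn5 enzyme / Input: Csn5 at 0.24 nM final / Measure: inhibition of Csn5 cleavage, % / Control set: substrate-only high control, full reaction low control / Technique: fluorescence polarization of the substrate / Buffer or medium: Tris/NaCl/DTT buffer, pH 7.5 / Reagent: SCFSkp2-Nedd8OG substrate at 10 nM final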
TPT1 inhibitor: Candida albicans TPT1 enzyme inhibitors, primary screen, biochemical, fluorescence polarization. tRNA 2'-phosphotransferase TPT1 (Candida albicans SC5314). recombinant caTPT1, FP RNA substrate dephosphorylation. inhibition, % at 5 µM. 0.81% of 300,000 active. AID 1962, 2009;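 active means inhibition above the mean of all tested compounds plus 3 SD, set per screening campaign, cut at about 24% in these data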;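 further: plate controls were DMSO alone for no effect and ferristatin control at 100 nM for full effect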
Rin1-Abl PPI inh: inhibitors of Rin1-Abl protein binding, primary screen, biochemical, TR-FRET; inhibition, % at 7.35 µM; AID 588664, 2011; Tyrosine-protein kinase ABL1 (Homo sapiens) + Ras and Rab interactor 1 (Homo sapiens), …; 0.4% of 360,000 active; in the data active means inhibition above about 5%, passing the limit was not always enough
Neddyl block: inhibitors of cullin neddylation, primary screen, biochemical, TR-FRET, uHTS, NAE and Ubc12. 0.58% of 360,000 active. inhibition, % at 25 µM; in the data active means inhibition above about 36%
HNF4A DNA FP: change in binding of human HNF4A to DNA, primary screen, biochemical, fluorescence polarization, FITC-DNA. Hepatocyte nuclear factor 4-alpha (Homo sapiens), P41235. 1 h. activity change, % at 10 µM. 0.3% of 360,000 active; in the data active means activity change above about 30%, passing the limit was not always enough
Rpn11 inh conf: Rpn11 (PSMD14) deubiquitinase inhibitors, confirmation, biochemical, fluorescence polarization, single concentration; shares compounds with Rpn11 inh; 29% of 1,900 active; purified human 26S proteasome, Ub4-pepOG fluorescence polarization; proteasome pretreated with epoxomicin; AID 602318, 2012; inhibition, % at 20 µM
MMP-2 inh: MMP-2 enzyme inhibition, confirmation, counter-screen for RPN11 inhibitor project, biochemical, fluorescence, single concentration; shares compounds with Rpn11 inh; 4% of 1,900 active; recombinant MMP-2, FRET peptide cleavage fluorescence; inhibition, % at 20 µM;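 further: human MMP-2 activated beforehand with APMA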
Thrombin FP: bovine thrombin protease inhibition, confirmation, counter-screen for Rpn11 inhibitor project, biochemical, fluorescence polarization, single concentration | shares compounds with Rpn11 inh | bovine thrombin cleavage of Ub4-pepOG | inhibition, % at 20 µM | 13% of 1,900 active | AID 602333, 2012;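 active means mean inhibition at least 40% at 20 µM, or signal 3 deviations below plate average, so some actives read negative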;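 further: plate controls were thrombin with DMSO for no effect and buffer wells lacking thrombin for full effect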
Active calls of the source: *; x = not tested or not shown. An excerpt weighted towards active compounds, which were near 2.4% of everything screened. Unless noted, no stated cut-off is given here; in the data, active means inhibition above about 40%; inactive means the rest.

SMILES	Rpn11 inh	CSN deneddyl inh	TPT1 inhibitor	Rin1-Abl PPI inh	Neddyl block	HNF4A DNA FP	Rpn11 inh conf	MMP-2 inh	Thrombin FP
CCCOc1cc(C)c(S(=O)(=O)NCc2cccs2)cc1C	0	-2	x	5	11	2	x	x	x
N#C/C(=C\c1cn(CCOc2ccccc2)c2ccccc12)C(=O)NCc1ccco1	36*	-2	-3	0	x	6	8	-44	-16
Cc1ccc(C(O)c2ncc(-c3ccccc3C)[nH]2)cc1F (configuration not stated)	-3	7	x	-1	-5	1	x	x	x
CC(=O)c1cccc(Nc2nc(-c3ccccc3)nc3ccccc23)c1	4	3	-1	-11	-88	-1	x	x	x
COc1ccc(C(=O)Nc2nc3nc(-c4ccccc4)cc(=O)n3[nH]2)cc1	69*	2	x	0	3	-26	-4	4	-22
O=[N+]([O-])c1ccc(-c2ccc(/C=N/Nc3nc(N4CCCCC4)nc(N4CCCCC4)n3)o2)cc1	58*	10	x	-2	-19	19	-1	-20	-14
COc1ccc(Cl)cc1NC(=O)c1cc(-c2ccco2)on1	46*	20	10	2	28	19	12	-15	2
O=C(Nc1nnc([C@@H]2C[C@H](O)[C@@H](CO)O2)s1)Nc1cccc2c1CCCC2	-8	7	x	1	1	-4	x	x	x
Cc1ccc(/C=C2\SC(=S)N(CCCC(=O)Nc3ccccn3)C2=O)cc1	-8	5	-2	-1	-11	-1	x	x	x
Cn1c(N)c(C(=O)COC(=O)c2cc(-c3ccccc3)nc3ccccc23)c(=O)n(Cc2ccccc2)c1=O	45*	-1	6	0	-111	20	33	2	20
N#Cc1cccc(NC(=O)CSc2sc3c(O)cc(=O)[nH]c3c2C#N)c1	55*	11	0	1	-10	-27	-4	-22	-17
COc1cc(/C=C/c2ccc3c(Br)cc(Br)c(O)c3n2)ccc1O	43*	11	10	0	-11	7	-7	27	-23
CSCCC(NC(=O)c1ccccc1Br)C(=O)NNC(=O)c1cc(C)oc1C (configuration not stated)	-2	-5	x	1	-4	4	x	x	x
O=C(O)c1ccc(NC(=O)c2cccc(C(=O)Nc3ccc(C(=O)O)cc3)n2)cc1	3	4	-5	-1	6	-1	x	x	x
COc1ccc(-c2[nH]c(-c3ccc(C)cc3)nc2SCC(=O)Nc2nccs2)cc1	84*	-7	-1	1	11	30*	6	37	-3
CCc1ccc(OCC(=O)NNC(=O)c2cc(S(=O)(=O)N(C)C)ccc2N2CCCC2)cc1	44*	3	0	4	25	-1	56*	17	3
COc1ccc2[nH]c3c(=O)n(/N=C/c4ccc(OC)c(CN5CCCC5)c4)c(C)nc3c2c1	91*	63*	3	-1	8	7	90*	-54	-4
COC(=O)C1=CC(C(=O)c2cccs2)=NN(c2ccc(OC)cc2)C1C(=O)OC (configuration not stated)	44*	15	21	-7	-56	13	22	-12	15
O=C(CSc1nnc2c(n1)[nH]c1ccc(F)cc12)OCc1ccccc1	89*	-7	-4	2	-15	0	-5	7	-10
CN1C(=O)NC(NC(=O)c2ccco2)(C(F)(F)F)C1=O (configuration not stated)	-2	-1	5	0	-5	-1	x	x	x
COCCn1c(=NC(=O)c2cc(-c3cccs3)nc3ccccc23)sc2cc(S(N)(=O)=O)ccc21	58*	0	15	1	37	7	20	32	10
FC(F)(F)c1ccccc1Cc1c(-c2cccc(Br)c2)nc2c3ccccc3ccn12	42*	6	x	1	14	16	10	-2	11
CCCCOc1ccc2c(c1)/C(=C(\C(Cl)=C(Cl)Cl)[N+](=O)[O-])N2	37*	7	-42	0	21	14	-48	36	-62
CCOC(=O)c1[nH]c(CSc2nnnn2-c2ccccc2C)c(C(=O)OCC)c1C	62*	3	2	2	-6	15	30	12	5
O=C(c1nc2ccccn2c1CN1CCCC(c2nc3ccccc3o2)C1)N1CCCC1 (configuration not stated)	-4	3	1	3	1	-1	x	x	x
SMILES	Rpn11 inh	CSN deneddyl inh	TPT1 inhibitor	Rin1-Abl PPI inh	Neddyl block	HNF4A DNA FP	Rpn11 inh conf	MMP-2 inh	Thrombin FP
O=C(Nc1ccc(-c2nc3cc(Cl)ccc3c(=O)o2)cc1)c1ccco1	50*	13	-2	2	x	-4	-6	-21	-25
COc1ccc(C2/C=C\CN(CC(C)C)CC(=O)N2Cc2cccc(F)c2)cc1 (configuration not stated)	3	1	x	-2	10	4	x	x	x
CSc1ccc(CN2CCC(CO)(CCOc3ccccc3)CC2)cc1	-11	4	-2	0	-4	2	x	x	x
CS(=O)(=O)C1=NSC2=NC(=O)/C(=C\c3ccc(OC(=O)c4ccco4)cc3)C(=N)N21	x	x	4	x	x	x	x	x	x
NC1=NC(=O)/C(=C/c2cn(CCC(=O)O)nc2-c2ccc(Cl)cc2)S1	43*	5	16	-7	-25	4	46*	-3	32
CC1CCN(C(=O)c2[nH]cnc2C(=O)Nc2ccccc2F)CC1	-4	6	x	-1	-5	0	x	x	x
CC(=O)N(c1ccc2oc(=O)sc2c1)S(=O)(=O)c1cccc2cccnc12	85*	3	-4	5	2	31*	8	19	-9
